Measurements from article PMC4784694 (Molecular cancer therapeutics, 2015).

Assays:
breast cancer cells = conditions: Supplemental Figure 3B; others and own data
MDA-MB-231 tumors [1] = test: Eribulin dose ranging in mice bearing MDA-MB-231 tumors; format: in vivo
Procedure, shortened: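 Female NSG mice, 6–8 weeks old, were inoculated with 5×10⁵ MDA-MB-231 cells in Matrigel into the #9 mammary fat pad to form orthotopic tumours. Eribulin was diluted in saline and given i.v. once a week, at 0.1 mg/kg for primary fat-pad therapy. Vehicle controls received saline. Weight change is reported as mean and range.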

MDA-MB-231 tumors [2] = format: in vivo, NSG mice; conditions: eribulin 0.1 mg/kg i.v.; POL5551 20 mg/kg s.c. b.i.d.; Figure 5A–C

| Compound | SDF-1 mediated migration of breast cancer cells (breast cancer cells) | Primary breast tumor reduction (MDA-MB-231 tumors [1]; eribulin 0.1 mg/kg single-agent, Supplemental Figure 5F) | Mice survival (MDA-MB-231 tumors [1]; eribulin dose ranging, Supplemental Figure 5D) | Treatment associated weight loss (MDA-MB-231 tumors [1]; high dose of eribulin (>0.5 mg/kg), Supplemental Figure 5E) | Primary MFP tumor growth (MDA-MB-231 tumors [2]) |
| --- | --- | --- | --- | --- | --- |
| c1cc(CN2CCCNCCNCCCNCC2)ccc1CN1CCCNCCNCCCNCC1 [AMD3100] | can block SDF-1 mediated migration of breast cancer cells | – | – | – | – |
| C=C1C[C@@H]2CC[C@@]34C[C@H]5O[C@H]6[C@@H](O3)[C@H]3O[C@H](CC[C@@H]3O[C@H]6[C@H]5O4)CC(=O)C[C@@H]3[C@@H](OC)[C@@H](C[C@H](O)CN)O[C@H]3C[C@H]3O[C@@H](CC[C@@H]1O2)C[C@@H](C)C3=C [eribulin, Eribulin] | – | 50% | prolonged mice survival in a dose-dependent manner | greater treatment associated weight loss | decreased primary tumor growth rate |
